≈ marks a conversion by molar mass, not a printed value. Calls of active or inactive are those of the source. The rule behind the calls is not given here.
Experiments:
Trypanosoma cruzi [1] = test: Antimicrobial activity against blood stream form of Trypanosoma cruzi RA assessed as growth inhibition at 1 to 70 ug/ml after 24 hrs by Neubauer chamber counting analysis; assay type: functional, organism-based
Outline: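 RA-strain bloodstream trypomastigotes were enriched from infected-mouse blood at peak parasitemia. They were used at 1.5 x 10^6/mL in RPMI 1640 with 10% FCS. Parasites were exposed for 24 h at 37 °C in 5% CO2 to 0–70 ug/mL compound from 40 mM DMSO stocks (final DMSO <0.5%). 0.5% DMSO served as negative control. Surviving parasites were counted by Neubauer chamber. Three independent experiments, each in triplicate.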

Trypanosoma cruzi [2] = test: Antimicrobial activity against Trypanosoma cruzi RA amastigotes infected in African green monkey Vero cells assessed as growth inhibition at 1 ug/ml after 72 hrs by Giemsa staining-based light microscopy; assay type: functional, organism-based
Outline: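 RA-strain bloodstream trypomastigotes infected irradiated Vero cells (2000 rads) on coverslips at a 5:1 parasite:cell ratio for 24 h. Cells were washed, then exposed to 1 ug/mL compound for 72 h at 37 °C in 5% CO2. Coverslips were fixed in methanol and Giemsa-stained. Infected cells were scored by light microscopy against untreated infected cultures.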

Trypanosoma cruzi [3] = test: Antimicrobial activity against Trypanosoma cruzi RA amastigotes infected in African green monkey Vero cells assessed as growth inhibition after 72 hrs by Giemsa staining-based light microscopy; assay type: functional, organism-based
Outline: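 Vero cells irradiated at 2000 rads, seeded on coverslips and infected with bloodstream trypomastigotes of RA strain at 5:1 parasite:cell for 24 h. Free parasites were washed off and cultures incubated 72 h with compound, 0.5–50 range, triplicate, at 37 °C in 5% CO2. Vehicle 0.5% DMSO. Coverslips were methanol-fixed and Giemsa-stained. Infection rate and amastigotes per cell (100 infected cells) were read by light microscopy. IC50 estimated from percentage infection.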

[4] = Drug degradation in 0.1 M HCl assessed as allopurinol formation at 1 mg/ml at 90 degC; assay type: physicochemical; conditions: buffer
[5] = Drug degradation in simulated intestinal fluid at 37 degC after 3 hrs; assay type: physicochemical; conditions: read-out: Drug degradation
Outline: (§1)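 Compounds came from DMSO stocks of 1.0 x 10^-4 mol/mL. They were incubated at 37 °C in buffer pH 1.2 or SGF (pepsin) for 1 h, and in buffer pH 6.8 or SIF (pancreatin) for 3 h. Samples were analysed by micellar LC. Percent degradation was reported; kinetics were treated as pseudo-first-order.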

[6] = Drug degradation in 0.1 M NaOH assessed as allopurinol formation at 1 mg/ml at 90 degC; assay type: physicochemical
[7] = Intrinsic solubility of the compound in standard phosphate buffer at pH 6.8 at 25 degC after 24 hrs by shake-flask method; assay type: physicochemical; conditions: read-out: Intrinsic_solubility
Outline: (§2)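 Shake-flask intrinsic solubility: solid compound was added to phosphate buffer until excess remained undissolved. The thermostated saturated solution was shaken for 24 h to reach equilibrium, at 25 °C and at 37 °C.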

[8] = Stability of the compound in 0.1 M SDS-0.01 M 7.5% (v/v) 1-propanol-NaH2PO4/H3PO4 assessed as compound recovery at 7.5 x 10^-9 mol/ml by micellar liquid chromatography; assay type: physicochemical
Outline: (§3)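 Recovery: N1-acyl compounds were spiked at 7.5 x 10^-9, 6 x 10^-8 and 3.5 x 10^-7 mol/mL (ten replicates each) into pH 1.2 and 6.8 buffers, SGF and SIF. Analysis used MLC with 0.1 M SDS–7.5% 1-propanol–0.01 M NaH2PO4/H3PO4 pH 3.0, at 1 mL/min, 25 °C and 276 nm. Recovery was calculated against working standards.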

[9] = Stability of the compound in simulated gastric fluid assessed as retention time by micellar liquid chromatography; assay type: physicochemical; conditions: simulated gi fluid
[10] = Octanol-water partition coefficient, log P of the compound by RP-HPLC analysis; assay type: physicochemical
Outline: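 RP-HPLC lipophilicity: isocratic buffer pH 5.5–MeOH, 30–75% MeOH in 5% steps. Three injections per compound and five per standard at each ratio. log k' = log(tR − t0)/t0 was computed from retention times.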

[11] = Stability of the compound in 0.1 M SDS-0.01 M 7.5% (v/v) 1-propanol-NaH2PO4/H3PO4 assessed as compound recovery at 3.5 x 10^-7 mol/ml by micellar liquid chromatography; assay type: physicochemical; outline: as §3
[12] = Intrinsic solubility of the compound in standard phosphate buffer at pH 6.8 at 37 degC after 24 hrs by shake-flask method; assay type: physicochemical; conditions: read-out: Intrinsic_solubility; outline: as §2
[13] = Half life in human plasma; assay type: ADME, cell-free
Outline: (§4)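 Stability in human plasma was followed by micellar LC, with allopurinol tracked as product. Pseudo-first-order kinetics gave t1/2 or kobs.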

Plasma = test: Metabolic stability of the compound in human plasma; assay type: ADME, cell-free; outline: as §4
[14] = Stability of the compound in 0.1 M SDS-0.01 M 7.5% (v/v) 1-propanol-NaH2PO4/H3PO4 assessed as compound recovery at 6 x 10^-8 mol/ml by micellar liquid chromatography; assay type: physicochemical; outline: as §3
[15] = Drug degradation in 3.5% H2O2 assessed as allopurinol formation; assay type: physicochemical
[16] = Drug degradation in buffer at 37 degC at pH 1.2 after 1 hr
[17] = Drug degradation in buffer at 37 degC at pH 6.8 after 3 hrs in presence of pancreatin; assay type: physicochemical; conditions: buffer with pancreatin, read-out: Drug degradation; outline: as §1
[18] = Drug degradation in simulated gastric fluid at 37 degC after 1 hr; assay type: physicochemical; conditions: read-out: Drug degradation; outline: as §1
[19] = Stability of the compound in simulated intestinal fluid at 37 degC after 3 hrs; assay type: physicochemical; conditions: simulated gi fluid; outline: as §1
[20] = Stability of the compound in simulated intestinal fluid assessed as retention time by micellar liquid chromatography; assay type: physicochemical; conditions: simulated gi fluid
[21] = Stability of the compound in buffer at 37 degC at pH 6.8 after 3 hrs in presence of pancreatin; assay type: ADME; conditions: pH 6.8, 3 h; outline: as §1
[22] = Stability of the compound in buffer at 37 degC at pH 1.2 after 1 hr in presence of pepsin; assay type: ADME; conditions: isolated protein, pH 1.2, 1 h; outline: as §1
[23] = Stability of the compound in simulated gastric fluid at 37 degC after 1 hr; assay type: physicochemical; conditions: simulated gi fluid; outline: as §1
[24] = Stability of the compound in 0.05 M SDS-0.01 M NaH2PO4/H3PO4 assessed as compound recovery at 3.5 x 10^-7 mol/ml by micellar liquid chromatography; assay type: physicochemical
Outline: (§5)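 Analytical recovery. Standards at 7.5 × 10⁻⁹, 6 × 10⁻⁸ and 3.5 × 10⁻⁷ mol/mL, ten replicates each, were spiked into pH 1.2 and pH 6.8 buffers and into SGF and SIF. They were analysed by MLC with mobile phase 0.05 M SDS–0.01 M NaH2PO4/H3PO4 pH 3.0 at 1.25 mL/min, 25 °C, detection at 250 nm. Recovery was found concentration relative to working standards.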

[25] = Dissociation constant, pKa of the compound at 25 degC; assay type: physicochemical
Outline: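 pKa computed with ACDpKa software. Only for the parent drug was it checked against a pH-solubility profile at 25 °C.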

[26] = Cytotoxicity against mouse splenocytes assessed as cell viability at 50 times IC50 after 32 hrs by Alamar Blue assay; assay type: cell-based; conditions: splenocyte
Outline: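 Viability was read by Alamar Blue and expressed as percent of untreated control. Two experiments, each in duplicate.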

[27] = Drug degradation in 0.1 M NaOH at 1 mg/ml at 90 degC after 16 hrs; assay type: physicochemical
Outline: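 Compound at 1 mg/mL was heated in 0.1 M NaOH at 90 °C for 16 h. Percent degradation was quantified by micellar liquid chromatography.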

[28] = Stability of the compound in 0.05 M SDS-0.01 M NaH2PO4/H3PO4 assessed as compound recovery at 7.5 x 10^-9 mol/ml by micellar liquid chromatography; assay type: physicochemical; outline: as §5
[29] = Stability of the compound in 0.05 M SDS-0.01 M NaH2PO4/H3PO4 assessed as compound recovery at 6 x 10^-8 mol/ml by micellar liquid chromatography; assay type: physicochemical; outline: as §5
[30] = Drug degradation in 30% H2O2 assessed as allopurinol formation; assay type: physicochemical

solubility thermodynamic at 24 h [7] [µg/mL]	Drug recovery [8] [%]	Retention_time [9] [min]	logP [10]	Drug recovery [11] [%]	solubility thermodynamic at 24 h [12] [µg/mL]	Stability (Plasma)	Drug recovery [14] [%]	Retention_time [20] [min]	Structure (SMILES)	growth inhibition (GI) (Trypanosoma cruzi [1])	growth inhibition (GI) (Trypanosoma cruzi [2])	further results
									CCCC(=O)n1ncc2c(=O)[nH]cnc21	inactive	Active	IC50 (Trypanosoma cruzi [3]): 11.3 µM; inhibition (Trypanosoma cruzi [3]): Dose-dependent effect
> 65	98.03	3	0.4	99.04	> 65	Unstable	102.42		CC(=O)n1ncc2c(O)ncnc21			Stability [4]: Unstable; degraded at 3 h [5]: 100%; Stability [6]: Unstable; half-life [13]: 8.4 min; Stability [15]: Unstable; metabolised at 1 h [16]: 17.1%; metabolised at 3 h [17]: 100%; degraded at 1 h [18]: 18.9%
									CCCc1nc(O)c2c[nH]nc2n1	inactive		
									O=C(Cn1ccnc1[N+](=O)[O-])NCc1ccccc1		Active	
710 (≈ 4.32 mM)	101.19		0.52	97.78	940 (≈ 5.73 mM)	100%	97.07	4.7	CCc1nc(O)c2c[nH]nc2n1	inactive	Active	Stability [19]: Stable; Stability [21]: Stable; Stability [22]: Stable; Stability [23]: Stable
									CC(=O)n1ncc2c(=O)[nH]cnc21	inactive		
2070 (≈ 11.6 mM)	101.17		1.14	100.27	2560 (≈ 14.4 mM)	100%	99.59	7.8	CCCc1nc2n[nH]cc2c(=O)[nH]1			Stability [19]: Stable; Stability [21]: Stable; Stability [22]: Stable; Stability [23]: Stable
> 65	99.74	4	1.22	103.18	> 65	Unstable	103.09		CCC(=O)n1ncc2c(O)ncnc21			Stability [4]: Unstable; degraded at 3 h [5]: 100%; Stability [6]: Unstable; half-life [13]: 9.5 min; Stability [15]: Unstable; metabolised at 1 h [16]: 30.3%; metabolised at 3 h [17]: 100%; degraded at 1 h [18]: 32%
1480 (≈ 9.86 mM)	98.57		-0.05	102.77	2020 (≈ 13.5 mM)	100%	102.72	3	Cc1nc(O)c2c[nH]nc2n1	inactive	Active	Stability [19]: Stable; Stability [21]: Stable; Stability [30]: Stable; Stability [22]: Stable; Stability [23]: Stable
> 65	103.11	7.7	1.99	100.3	> 65	Unstable	101.42		CCCC(=O)n1ncc2c(O)ncnc21			Stability [4]: Unstable; degraded at 3 h [5]: 100%; Stability [6]: Unstable; Activity [26]: Non-toxic; half-life [13]: 6.1 min; Stability [15]: Unstable; metabolised at 1 h [16]: 27%; metabolised at 3 h [17]: 100%; degraded at 1 h [18]: 26.5%
									CCC(=O)n1ncc2c(=O)[nH]cnc21	inactive		

Structure (SMILES)	solubility thermodynamic at 24 h [7] [µg/mL]	Drug recovery [8] [%]	Retention_time [9] [min]	logP [10]	Drug recovery [11] [%]	solubility thermodynamic at 24 h [12] [µg/mL]	Stability (Plasma)	Drug recovery [14] [%]	Retention_time [20] [min]	growth inhibition (GI) (Trypanosoma cruzi [1])	growth inhibition (GI) (Trypanosoma cruzi [2])	further results
Oc1ncnc2[nH]ncc12 [ALLOPURINOL]	490 (≈ 3.6 mM)	102.4	2.4		97.54	900 (≈ 6.61 mM)	100%	98.55	2.6		Active	Drug recovery [24]: 100.17%; pKa [25]: 9.7; Activity [26]: Non-toxic; Stability [27]: Stable; Drug recovery [28]: 97.37%; Drug recovery [29]: 98.85%; IC50 (Trypanosoma cruzi [3]): 9.62 µM; inhibition (Trypanosoma cruzi [3]): Dose-dependent effect

Source: ChEMBL document CHEMBL2434933, “Synthesis, physicochemical properties of allopurinol derivatives and their biological activity against Trypanosoma cruzi” (Eur J Med Chem, 2013)
